Data set [1] is described as follows: folding enthalpy; higher = less favourable; fluorescence melt of hairpins on a sequencing array, two-state fit. The following applies: sodium 0.088 M. The method, boiled down: (§1)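 Folding enthalpy and melting temperature were estimated with bootstrapped two-state fits and combined across four replicates by inverse-variance weighting, with fitted temperatures raised by 9.35 °C to match UV melts. The data were Cy3 fluorescence of library hairpins, with annealed Cy3 and quencher oligos, on a sequenced MiSeq flow cell in 50 mM Na-HEPES pH 8.0, 25 mM NaCl, imaged in 2.5 °C steps up to 60 °C and normalised to pre-quench Cy3 and control constructs.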

A short description of data set [2]: melting temperature; fluorescence melt of hairpins on a sequencing array, two-state fit, raised by 9.35 °C to match UV melts. The following applies: sodium 0.088 M. The method, boiled down:
as §1

As for GGGGTTGGAAACAGTCCC (((..((....))..))), the folding enthalpy in data set [1] was -24.5 kcal/mol. In addition, in data set [2], the Tm was 36 °C.
For the sequence GGGGTTGGAAACGACCCC (((((.(....).))))), the folding enthalpy in data set [1] is -49.1 kcal/mol. Besides, the Tm in data set [2] turned out to be 57.8 °C.
Taken in the same sequence, the figures for GGGTAACGAAAGTTGCCC (((.(((....))).))) were -49.4 kcal/mol and 59.6 °C.
Taken in the same sequence, the figures for GGGTAAGCGAAAGCTCCC (((..(((....)))))) were -20.6 kcal/mol and 47.8 °C.
Taken in the same sequence, the figures for GGGTACGAAAGTAACCC ((((((....))).))) were -26.9 kcal/mol and 54.3 °C.
On to GGGTACGAAAGTAACCCC ((((((....)))..))), for which, in data set [1], the folding enthalpy was -21.9 kcal/mol. Moreover, in data set [2], the Tm was found to be 54.2 °C.
For GGGTACGAAAGTACTCCC ((((((....)))..))) the same measures were -13.4 kcal/mol and 45.6 °C.
For GGGTACGAAAGTATGCCC ((((((....)))..))) the same measures were -16 kcal/mol and 37.3 °C.
As for GGGTACGGAAACATACCC (((((.(....).))))), in data set [1], the folding enthalpy was -33.1 kcal/mol. Moreover, the Tm in data set [2] is 40.2 °C.
For GGGTACGGAAACGCACCC ((((.((....)).)))) the same measures were -49.4 kcal/mol and 52.3 °C.
For GGGTAGACGAAAGTCCCC (((..(((....)))))) the same measures were -18.6 kcal/mol and 46.5 °C.
For GGGTAGGGAAACCTATCC ((.((((....)))).)) the same measures were -29.7 kcal/mol and 46.6 °C.
Take GGGTAGTCGAAAGACCCC (((..(((....)))))): the folding enthalpy in data set [1] was -20.5 kcal/mol. Moreover, the Tm in data set [2] amounted to 45.4 °C.
Taken in the same sequence, the figures for GGGTATCCGAAAGGACCC (((..(((....)))))) were -18.6 kcal/mol and 43.9 °C.
Taken in the same sequence, the figures for GGGTATGGAAACACACCC ((((.((....)).)))) were -29.8 kcal/mol and 42.8 °C.
Taken in the same sequence, the figures for GGGTCACGAAAGTGCCCC (((.(((....))).))) were -27.4 kcal/mol and 63 °C.
As for GGGTCAGGAAACTGACTC (.(((((....))))).), in data set [1], the folding enthalpy was -30.7 kcal/mol. The Tm in data set [2] stood at 51.8 °C.
For GGGTCATCGAAAGATCCC (((..(((....)))))), in data set [1], the folding enthalpy is -20.3 kcal/mol. Further, the Tm in data set [2] was 34.5 °C.
For GGGTCCCCGAAAGGGCCC (((..(((....)))))), the folding enthalpy in data set [1] is -23.1 kcal/mol. Besides, the Tm in data set [2] worked out at 56 °C.
Taken in the same sequence, the figures for GGGTCCGAAAGGATCCC ((((((....))).))) were -31.5 kcal/mol and 60.1 °C.
Taken in the same sequence, the figures for GGGTCCGGAAACAGACCC (((((.(....).))))) were -44.5 kcal/mol and 49.5 °C.
Taken in the same sequence, the figures for GGGTCCGGAAACGGGTCC ((..(((....)))..)) were -27.6 kcal/mol and 50.1 °C.
With GGGTCGGCGAAAGCCCCC (((..(((....)))))), in data set [1], the folding enthalpy is -13.9 kcal/mol. In addition, in data set [2], the Tm stood at 46.1 °C.
For GGGTCGGGAAACCAACCC ((((.((....)).)))) the same measures were -35.2 kcal/mol and 47.1 °C.
For GGGTCGGGAAACTGACCC (((((.(....).))))) the same measures were -51.9 kcal/mol and 57.5 °C.
For GGGTCGTCGAAAGACCCC (((..(((....)))))), the folding enthalpy in data set [1] is -21.6 kcal/mol. For the same sequence, the Tm in data set [2] is 52.6 °C.
Taken in the same sequence, the figures for GGGTCTGCGAAAGCACCC (((..(((....)))))) were -17.5 kcal/mol and 44.2 °C.
Taken in the same sequence, the figures for GGGTCTGGAAACAGGTCC ((..(((....)))..)) were -27.8 kcal/mol and 39.9 °C.
Take GGGTCTGGAAACGGACTC (.(((.(....).))).): the folding enthalpy in data set [1] was -28.3 kcal/mol. For the same sequence, the Tm in data set [2] is 37.5 °C.
For GGGTGACCGAAAGGTCCC (((..(((....)))))) the same measures were -12.5 kcal/mol and 51.6 °C.
Taken in the same sequence, the figures for GGGTGAGAAATCACCC ((((((....)))))) were -37.1 kcal/mol and 61.6 °C.
Taken in the same sequence, the figures for GGGTGAGGAAACCCACCC (((((.(....).))))) were -50.9 kcal/mol and 51.7 °C.
In the case of GGGTGAGGAAACTTGCCC (((..((....))..))), the folding enthalpy in data set [1] was -22.9 kcal/mol. In addition, the Tm in data set [2] was 43.5 °C.
For GGGTGCACGAAAGTGCCC (((..(((....)))))) the same measures were -12.9 kcal/mol and 52.6 °C.
For GGGTGCCGAAAGGCTCCC (((.(((....))).))) the same measures were -20.6 kcal/mol and 69.1 °C.
Taken in the same sequence, the figures for GGGTGCGAAAGCAGACCC ((((((....)))..))) were -20.4 kcal/mol and 54.7 °C.
In the case of GGGTGCGAAAGCAGTCCC ((((((....)))..))), in data set [1], the folding enthalpy was -14.6 kcal/mol. In addition, the Tm in data set [2] worked out at 50.5 °C.
With GGGTGCGCGAAAGCGCCC (((..(((....)))))), the folding enthalpy in data set [1] is -10.8 kcal/mol. Also, the Tm in data set [2] amounted to 55.5 °C.
For GGGTGCGGAAACGCATCC ((.((((....)))).)) the same measures were -29.8 kcal/mol and 64.7 °C.
Taken in the same sequence, the figures for GGGTGGAAACACCC (((((....))))) were -28.2 kcal/mol and 63.5 °C.
Taken in the same sequence, the figures for GGGTGGGGAAACCTACCC ((((.((....)).)))) were -41.4 kcal/mol and 54.5 °C.
Take GGGTGGGGAAACTCACCC (((((.(....).))))): the folding enthalpy in data set [1] is -49.8 kcal/mol. The Tm in data set [2] was 55.4 °C.
Taken in the same sequence, the figures for GGGTGGGGAAACTCGCCC (((.(.(....).).))) were -30.9 kcal/mol and 47.6 °C.
Taken in the same sequence, the figures for GGGTGGTCGAAAGACCCC (((..(((....)))))) were -15.8 kcal/mol and 53.4 °C.
For GGGTGTGGAAACACGCTC (.(.(((....))).).) the same measures were -17.8 kcal/mol and 56.7 °C.
For GGGTGTGGAAACGCACTC (.(((.(....).))).), the folding enthalpy in data set [1] was -24 kcal/mol. Besides, the Tm in data set [2] worked out at 47.9 °C.
Taken in the same sequence, the figures for GGGTGTTCGAAAGAACCC (((..(((....)))))) were -16.7 kcal/mol and 52 °C.
For GGGTTAACGAAAGTTCCC (((..(((....)))))) the same measures were -21.2 kcal/mol and 37.4 °C.
For GGGTTAGAAATAACCC ((((((....)))))) the same measures were -36.4 kcal/mol and 53.1 °C.
For the sequence GGGTTAGCGAAAGCTCCC (((..(((....)))))), the folding enthalpy in data set [1] is -23.7 kcal/mol. The Tm in data set [2] is 41.8 °C.
Taken in the same sequence, the figures for GGGTTAGGAAACTAACCC (((((((....))))))) were -47.6 kcal/mol and 61.3 °C.
Regarding GGGTTAGGAAACTGACTC (.((.((....)).)).), in data set [1], the folding enthalpy was -12.3 kcal/mol. In addition, the Tm in data set [2] worked out at 27.7 °C.
Taken in the same sequence, the figures for GGGTTCACGAAAGTGCCC (((..(((....)))))) were -19.6 kcal/mol and 41.2 °C.
Regarding GGGTTCCGAAAGGATCCC (((.(((....))).))), the folding enthalpy in data set [1] is -42.1 kcal/mol. Also, the Tm in data set [2] worked out at 55.9 °C.
For GGGTTCGAAAGAACACCC ((((((....)))..))), in data set [1], the folding enthalpy was -11.8 kcal/mol. In addition, the Tm in data set [2] worked out at 55.1 °C.

Source of the values: the array DNA melting data of Ke et al. (doi:10.1101/2024.01.08.574731).
